ChEMBL document CHEMBL1759912, “Ionic liquid promoted synthesis, antibacterial and in vitro antiproliferative activity of novel α-aminophosphonate derivatives” (Bioorg Med Chem Lett, 2011)
The source made the active and inactive calls. The calls are words filed in the database; no cut-off is given here.

What was measured:
Escherichia coli = test: Antibacterial activity against ampicillin-resistant Escherichia coli NCIM 2645 assessed as bacterial growth inhibition zone after 24 hrs by disc diffusion method; format: functional, organism-based
How it was run: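 Strains activated in nutrient broth, 24 h at their optimum growth temperature. Nutrient agar plates seeded with 100 μl mid-log culture. Sterile 6 mm filter paper discs each loaded with 10 μl of compound solution (10 mg/ml in DMSO, filter-sterilised) and left to diffuse 20 min. Plates incubated 24 h at growth temperature. Controls: ampicillin disc (positive), 10 μl DMSO disc (negative). Zone ≥7 mm counted as susceptible.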

Salmonella typhi = test: Antibacterial activity against ampicillin-resistant Salmonella typhi NCIM 2501 assessed as bacterial growth inhibition zone at […] after 24 hrs by disc diffusion method; format: functional, organism-based; settings: Salmonella enterica subsp. enterica serovar Typhi
A549 [1] = test: Antiproliferative activity against human A549 cells; format: functional, cell-based
How it was run: (§1)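 A549 and SK-MEL2 cells (from NCCS Pune) grown in DMEM with 5–10% FBS, penicillin and 4 mM L-glutamine at 37 °C, 5% CO2. Plates were seeded 24 h ahead and washed with serum-free medium. Cells were exposed to 0, 2, 4, 8, 16 and 20 μM for […], then cell proliferation was estimated. Results are % cell growth, averaged from triplicate cultures run twice.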

SK-MEL-2 [2] = test: Antiproliferative activity against human SK-MEL-2 cells; format: functional, cell-based; how it was run: as §1
A549 [3] = test: Induction of apoptosis in human A549 cells after 6 hrs; format: functional, cell-based
SK-MEL-2 [4] = test: Induction of apoptosis in human SK-MEL-2 cells after 6 hrs; format: functional, cell-based
A549 [5] = test: Antiproliferative activity against human A549 cells assessed as growth inhibition at 2 to 20 uM after 24 hrs; format: functional

SMILES	Activity (Escherichia coli)	Activity (Salmonella typhi)	IC50 (A549 [1]) [µM]	IC50 (SK-MEL-2 [2]) [µM]	Activity (A549 [3])	Activity (SK-MEL-2 [4])	growth inhibition (GI) (A549 [5]) [%]
CCOP(=O)(OCC)C(Nc1ccc(Cl)cc1[N+](=O)[O-])c1ccc(OC)c(OC)c1 (configuration not stated)	Active	Active					
CCOP(=O)(OCC)C(Nc1ccc(I)cc1[N+](=O)[O-])c1ccc(Cl)cc1 (configuration not stated)		Active					
CCOP(=O)(OCC)C(Nc1ccc(Cl)cc1[N+](=O)[O-])c1c[nH]c2ccccc12 (configuration not stated)	Active	Active	11.5	8.43	Active	Active	80
CCOP(=O)(OCC)C(Nc1ccc(Cl)cc1[N+](=O)[O-])c1cccc(Cl)c1 (configuration not stated)	Active	Active					
